Laboratory results from ChEMBL document CHEMBL1153580, “Synthesis and pharmacological investigation of 3-(substituted 1-phenylethanone)-4-(substituted phenyl)-1, 2, 3, 4-tetrahydropyrimidine-5-carboxylates” (Eur J Med Chem, 2009).

Legend:
Rattus norvegicus [1] = assay: Antihypertensive activity in Norwegian albino rat assessed as inhibition of DOCA salt-induced systolic blood pressure at 10 mg/kg, po after 480 mins by non-invasive tail-cuff method; format: functional; conditions: Artery, 8 h
Method in brief: (§1)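 Male rats (200–250 g), uninephrectomized under pentobarbital (50 mg/kg i.p.); one week later DOCA s.c. 30–50 mg/kg/week, with 1% w/v NaCl in drinking water. Groups of six, trained in restrainer, tail warmed at 33–34 °C. Compound in 0.5% CMC, 10 mg/kg orally. Systolic pressure read by tail-cuff before dosing and from 1 h after; three readings averaged. ANOVA.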

Rattus norvegicus [2] = assay: Antihypertensive activity in Norwegian albino rat assessed as inhibition of DOCA salt-induced systolic blood pressure at 10 mg/kg, po after 120 mins by non-invasive tail-cuff method; format: functional; conditions: Artery, 2 h; method in brief: as §1
Rattus norvegicus [3] = assay: Antiinflammatory activity in Norwegian albino rat assessed as inhibition of carrageenan-induced paw edema at 100 mg/kg, po after administered 60 mins prior to carrageenan-challenge measured after 1 hr; format: functional
Method in brief: (§2)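 Compound given orally as 100 mg/kg suspension in 0.5% CMC. 60 min later, carrageenan injected sub-plantar into the left hind paw. Paw volume measured within 30 s of injection, then at 1–5 h. % inhibition = [1−(Dt/Dc)]×100, where Dt and Dc are mean relative paw-volume changes in test and control. ANOVA.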

Rattus norvegicus [4] = assay: Antihypertensive activity in Norwegian albino rat assessed as inhibition of DOCA salt-induced systolic blood pressure at 10 mg/kg, po after 300 mins by non-invasive tail-cuff method; format: functional; conditions: Artery, 5 h; method in brief: as §1
Rattus norvegicus [5] = assay: Antihypertensive activity in Norwegian albino rat assessed as inhibition of DOCA salt-induced systolic blood pressure at 10 mg/kg, po after 360 mins by non-invasive tail-cuff method; format: functional; conditions: Artery, 6 h; method in brief: as §1
Rattus norvegicus [6] = assay: Antiinflammatory activity in Norwegian albino rat assessed as inhibition of carrageenan-induced paw edema at 100 mg/kg, po after administered 60 mins prior to carrageenan-challenge measured after 5 hrs; format: functional; method in brief: as §2
Rattus norvegicus [7] = assay: Antihypertensive activity in Norwegian albino rat assessed as inhibition of DOCA salt-induced systolic blood pressure at 10 mg/kg, po after 15 mins by non-invasive tail-cuff method; format: functional; conditions: Artery, 0.25 h
Rattus norvegicus [8] = assay: Antiinflammatory activity in Norwegian albino rat assessed as inhibition of carrageenan-induced paw edema at 100 mg/kg, po after administered 60 mins prior to carrageenan-challenge measured after 3 hrs; format: functional; method in brief: as §2
Rattus norvegicus [9] = assay: Antihypertensive activity in Norwegian albino rat assessed as inhibition of DOCA salt-induced systolic blood pressure at 10 mg/kg, po after 180 mins by non-invasive tail-cuff method; format: functional; conditions: Artery, 3 h; method in brief: as §1
Rattus norvegicus [10] = assay: Antihypertensive activity in Norwegian albino rat assessed as inhibition of DOCA salt-induced systolic blood pressure at 10 mg/kg, po after 30 mins by non-invasive tail-cuff method; format: functional; conditions: Artery, 0.5 h
Rattus norvegicus [11] = assay: Antihypertensive activity in Norwegian albino rat assessed as inhibition of DOCA salt-induced systolic blood pressure at 10 mg/kg, po after 240 mins by non-invasive tail-cuff method; format: functional; conditions: Artery, 4 h; method in brief: as §1
Rattus norvegicus [12] = assay: Antihypertensive activity in Norwegian albino rat assessed as inhibition of DOCA salt-induced systolic blood pressure at 10 mg/kg, po after 420 mins by non-invasive tail-cuff method; format: functional; conditions: Artery, 7 h; method in brief: as §1
Rattus norvegicus [13] = assay: Antihypertensive activity in Norwegian albino rat assessed as inhibition of DOCA salt-induced systolic blood pressure at 10 mg/kg, po after 60 mins by non-invasive tail-cuff method; format: functional; conditions: Artery, 1 h; method in brief: as §1
Rattus norvegicus [14] = assay: Gastrointestinal toxicity in albino rat assessed as ulcerogenic index at 50 mg/kg, po; format: organism-based; parameters: dose 50 mg/kg, route oral; conditions: in vivo
Method in brief: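 Albino rats (150–200 g), six per group, food but not water withheld 24 h. Compound given p.o. at 50 mg/kg; controls received 1% methyl cellulose. Rats fed 17 h, then killed; stomach opened along greater curvature and examined under 4× magnifier. Lesions scored as large (>2 mm), small (1–2 mm) or punctiform (<1 mm). Severity index = treated mean score minus control mean score.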

Mus musculus = assay: Analgesic activity against acetic acid-induced writhing in Swiss albino mouse assessed as protection at 20 mg/kg, po; format: functional
Method in brief: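 Swiss albino mice (25–30 g), six per group, habituated 30 min individually in the test cage. Compound in 1% CMC given p.o. at 20 mg/kg. 1 h later, acetic acid injected i.p.; writhes (arching of back, body elongation, hind-limb extension) counted 5–15 min after injection. % inhibition = (n−n′)/n×100, where n and n′ are mean writhes in control and test.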

| SMILES | inhibition in vivo at 10 mg/kg (Rattus norvegicus [1]) [%] | inhibition in vivo at 10 mg/kg (Rattus norvegicus [2]) [%] | inhibition in vivo at 100 mg/kg (Rattus norvegicus [3]) [%] | inhibition in vivo at 10 mg/kg (Rattus norvegicus [4]) [%] | inhibition in vivo at 10 mg/kg (Rattus norvegicus [5]) [%] | inhibition in vivo at 100 mg/kg (Rattus norvegicus [6]) [%] | inhibition in vivo at 10 mg/kg (Rattus norvegicus [7]) [%] | inhibition in vivo at 100 mg/kg (Rattus norvegicus [8]) [%] | inhibition in vivo at 10 mg/kg (Rattus norvegicus [9]) [%] | inhibition in vivo at 10 mg/kg (Rattus norvegicus [10]) [%] | inhibition in vivo at 10 mg/kg (Rattus norvegicus [11]) [%] | inhibition in vivo at 10 mg/kg (Rattus norvegicus [12]) [%] | inhibition in vivo at 10 mg/kg (Rattus norvegicus [13]) [%] | UI (Rattus norvegicus [14]) | Activity (Mus musculus) [%] |
| --- | --- | --- | --- | --- | --- | --- | --- | --- | --- | --- | --- | --- | --- | --- | --- |
| CCOC(=O)C1=C(C)NC(OC)N(CC(=O)c2ccc(OC)cc2)C1c1ccc(O)cc1 (stereo not drawn) | 31 | 19.6 | 37.6 | 26.3 | 28 | 39.9 | 0.27 | 38.2 | 21.6 | 1.43 | 23.3 | 29.4 | 12.7 |  |  |
| CCOC(=O)C1=C(C)NC(OC)N(CC(=O)c2ccccc2)C1c1ccc(Cl)cc1 (stereo not drawn) | 35.6 | 20.5 | 39.8 | 28.4 | 29.7 | 42 | 0.91 | 41 | 22.9 | 1.87 | 25.6 | 32.1 | 15.2 | 0.45 | 37.87 |
| CCOC(=O)C1=C(C)NC(OC)N(CC(=O)c2ccccc2)C1c1ccccc1 (stereo not drawn) | 31 | 19.6 | 39.8 | 26.3 | 28.7 | 42 | 0.59 | 41 | 21.6 | 1.43 | 23.3 | 29.4 | 13 | 0.16 | 40.14 |
| CCOC(=O)C1=C(C)NC(OC)N(CC(=O)c2ccccc2)C1c1ccc(O)cc1 (stereo not drawn) | 35.5 | 21.8 | 39.8 | 28.5 | 31.4 | 42 | 0.59 | 40.9 | 23 | 1.87 | 27.8 | 33 | 15.2 | 0.18 | 40.33 |
| CC(C)Cc1ccc(C(C)C(=O)O)cc1 (stereo not drawn) [IBUPROFEN] |  |  |  |  |  |  |  |  |  |  |  |  |  | 1.97 | 62.55 |
| COc1ccc2c(c1)c(CC(=O)O)c(C)n2C(=O)c1ccc(Cl)cc1 [INDOMETHACIN] |  |  | 46.4 |  |  | 52.6 |  | 51.8 |  |  |  |  |  |  |  |
